# Source: ChEMBL document CHEMBL3853327 (J Med Chem, 2016)
# Columns and labels:
# [1] = Tmax in Sprague-Dawley rat plasma at 16 mg/kg administered through oral gavage measured at 5 mins to 24 hrs post dosing by LC/MS analysis; format: ADME, organism-based; conditions: in vivo
# Outline: (§1)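 Male Sprague-Dawley rats, ten randomly split into two groups (n = 5), single gavage dose of 8 or 16 mg·kg−1 in PEG 400/normal saline (70/30, V/V). Jugular sinus blood into heparinized tubes at 5 min to 24 h; plasma separated at 2200g for 8 min, stored −20 °C. Methanol precipitation with internal standard, LC-MS quantitation against plasma standard curves. Parameters reported as mean ± SD.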
# [2] = MRT (0 to t) in Sprague-Dawley rat plasma at 16 mg/kg administered through oral gavage measured at 5 mins to 24 hrs post dosing by LC/MS analysis; format: ADME, organism-based; outline: as §1
# [3] = system: Human immunodeficiency virus 1; test: Fold resistance, ratio of EC50 for HIV1 3B harboring reverse transcriptase Y188L mutant infected in human MT4 cells to EC50 for wild type HIV1 3B harboring reverse transcriptase infected in human MT4 cells; format: functional
# Outline: (§2)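 Fold resistance is the EC50 against the mutant HIV-1 strain divided by the EC50 against WT IIIB. Both EC50s come from the MT-4 MTT cytoprotection assay (5-day read, 100−300 CCID50 inoculum).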
# [4] = system: Human immunodeficiency virus 1; test: Antiviral activity against HIV1 3B harboring reverse transcriptase K103N mutant infected in human MT4 cells assessed as protection against virus induced cytotoxicity after 5 days by MTT assay; format: functional, cell-based; conditions: Human immunodeficiency virus 1, 3B, MT4, 120 h
# Outline: (§3)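 MTT cytopathicity assay in MT-4 cells (6 × 10^5 cells/mL). Compounds serially diluted 5-fold in triplicate wells, run in parallel on infected and mock-infected cells. Virus added at 100−300 CCID50 per well. Viability read spectrophotometrically at 540 and 690 nm after 5 days, using the median OD of three wells. EC50 is the concentration giving 50% protection from viral cytopathogenicity.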
# [5] = AUC (0 to infinity) in Sprague-Dawley rat plasma at 8 mg/kg administered through oral gavage measured at 5 mins to 24 hrs post dosing by LC/MS analysis; format: ADME, organism-based; set-up: dose 8 mg/kg, route oral, time infinity; conditions: in vivo; outline: as §1
# [6] = AUMC (0 to infinity) in Sprague-Dawley rat plasma at 16 mg/kg administered through oral gavage measured at 5 mins to 24 hrs post dosing by LC/MS analysis; format: ADME, organism-based; conditions: in vivo; outline: as §1
# [7] = system: Human immunodeficiency virus 1; test: Antiviral activity against HIV1 3B harboring reverse transcriptase L100I mutant infected in human MT4 cells assessed as protection against virus induced cytotoxicity after 5 days by MTT assay; format: functional, cell-based; conditions: Human immunodeficiency virus 1, 3B, MT4, 120 h; outline: as §3
# [8] = AUC (0 to infinity) in Sprague-Dawley rat plasma at 16 mg/kg administered through oral gavage measured at 5 mins to 24 hrs post dosing by LC/MS analysis; format: ADME, organism-based; set-up: dose 16 mg/kg, time infinity, route oral; conditions: in vivo; outline: as §1
# [9] = Selectivity index, ratio of CC50 for human mock-infected MT4 cells to EC50 for wild type HIV1 3B harboring reverse transcriptase infected in human MT4 cells; format: toxicity, cell-based; conditions: MT4 cells (mock-infected for CC50, HIV-1 infected for EC50)
# Outline: (§4)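 Selectivity index is CC50/EC50. CC50 is the concentration that reduces OD540 of mock-infected MT-4 cells by 50% in the 5-day MTT assay. EC50 is the 50% protection from virus-induced cytopathicity, measured in parallel on infected wells.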
# [10] = AUC (0 to t) in Sprague-Dawley rat plasma at 8 mg/kg administered through oral gavage measured at 5 mins to 24 hrs post dosing by LC/MS analysis; format: ADME, organism-based; set-up: dose 8 mg/kg, time 0.083-24 hr, route oral; outline: as §1
# [11] = Selectivity index, ratio of CC50 for human mock-infected MT4 cells to EC50 for HIV1 3B harboring reverse transcriptase L100I mutant infected in human MT4 cells; format: toxicity, cell-based; conditions: MT4 cells (mock-infected for CC50, HIV-1 infected for EC50); outline: as §4
# [12] = MRT (0 to infinity) in Sprague-Dawley rat plasma at 16 mg/kg administered through oral gavage measured at 5 mins to 24 hrs post dosing by LC/MS analysis; format: ADME, organism-based; outline: as §1
# [13] = Selectivity index, ratio of CC50 for human mock-infected MT4 cells to EC50 for HIV1 3B harboring reverse transcriptase Y188L mutant infected in human MT4 cells; format: toxicity, cell-based; conditions: MT4 cells (mock-infected for CC50, HIV-1 infected for EC50); outline: as §4
# [14] = system: Human immunodeficiency virus 1; test: Antiviral activity against HIV1 3B harboring reverse transcriptase Y181C mutant infected in human MT4 cells assessed as protection against virus induced cytotoxicity after 5 days by MTT assay; format: functional, cell-based; conditions: Human immunodeficiency virus 1, 3B, MT4, 120 h
# Outline: as §3, with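 “wells.” for “wells. EC50 is the concentration giving 50% protection from viral cytopathogenicity.”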
# [15] = VRT (0 to t) in Sprague-Dawley rat plasma at 8 mg/kg administered through oral gavage measured at 5 mins to 24 hrs post dosing by LC/MS analysis; format: ADME, organism-based; conditions: in vivo; outline: as §1
# [16] = system: Human immunodeficiency virus 1; test: Potency index, ratio of ETV EC50 to compound EC50 for HIV1 3B harboring reverse transcriptase F227L/V106A double mutant infected in human MT4 cells; format: functional
# [17] = system: Human immunodeficiency virus 1; test: Fold resistance, ratio of EC50 for HIV1 3B harboring reverse transcriptase K103N mutant infected in human MT4 cells to EC50 for wild type HIV1 3B harboring reverse transcriptase infected in human MT4 cells; format: functional; outline: as §2
# [18] = VRT (0 to infinity) in Sprague-Dawley rat plasma at 16 mg/kg administered through oral gavage measured at 5 mins to 24 hrs post dosing by LC/MS analysis; format: ADME, organism-based; conditions: in vivo; outline: as §1
# [19] = system: Human immunodeficiency virus 1; test: Antiviral activity against HIV1 3B harboring reverse transcriptase F227L/V106A double mutant infected in human MT4 cells assessed as protection against virus induced cytotoxicity after 5 days by MTT assay; format: functional, cell-based; conditions: Human immunodeficiency virus 1, 3B, MT4, 120 h; outline: as §3
# [20] = system: Human immunodeficiency virus 1; test: Antiviral activity against HIV1 3B harboring reverse transcriptase E138K mutant infected in human MT4 cells assessed as protection against virus induced cytotoxicity after 5 days by MTT assay; format: functional, cell-based; conditions: Human immunodeficiency virus 1, 3B, MT4, 120 h; outline: as §3
# [21] = Apparent half life in Sprague-Dawley rat plasma at 16 mg/kg administered through oral gavage measured at 5 mins to 24 hrs post dosing by LC/MS analysis; format: ADME, organism-based; conditions: in vivo; outline: as §1
# [22] = VRT (0 to infinity) in Sprague-Dawley rat plasma at 8 mg/kg administered through oral gavage measured at 5 mins to 24 hrs post dosing by LC/MS analysis; format: ADME, organism-based; conditions: in vivo; outline: as §1
# Mus musculus = test: Acute toxicity in Kunming mouse assessed as mortality at 2000 mg/kg, ig after 1 week; format: organism-based; conditions: in vivo, po, 168 h
# Outline: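 Kunming mice (18−22 g), fasted 12 h, then given a single intragastric dose suspended in PEG-400 (100 or 200 mg·mL−1 for 1000 or 2000 mg·kg−1). Six mice per dose group, half male and half female. Deaths and body-weight gain followed for 1 week.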
# [23] = MRT (0 to infinity) in Sprague-Dawley rat plasma at 8 mg/kg administered through oral gavage measured at 5 mins to 24 hrs post dosing by LC/MS analysis; format: ADME, organism-based; outline: as §1
# [24] = Apparent clearance during terminal phase in Sprague-Dawley rat plasma at 8 mg/kg administered through oral gavage measured at 5 mins to 24 hrs post dosing by LC/MS analysis; format: ADME, organism-based; conditions: in vivo; outline: as §1
# [25] = system: Human immunodeficiency virus 1; test: Antiviral activity against wild type HIV1 3B harboring reverse transcriptase infected in human MT4 cells assessed as protection against virus induced cytotoxicity after 5 days by MTT assay; format: functional, cell-based; conditions: Human immunodeficiency virus 1, 3B, MT4, 120 h
# Outline: as §3, with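 “wells.” for “wells. EC50 is the concentration giving 50% protection from viral cytopathogenicity.”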
# [26] = Tmax in Sprague-Dawley rat plasma at 8 mg/kg administered through oral gavage measured at 5 mins to 24 hrs post dosing by LC/MS analysis; format: ADME, organism-based; conditions: in vivo; outline: as §1
compound,measurement,setting,value
Cc1cc(C#N)cc(C)c1Oc1nc(NC2CCN(Cc3ccc(S(N)(=O)=O)cc3)CC2)nc2ccsc12,Tmax,[1],0.8 h
same,MRT last,[2],3.25 h
same,Ratio EC50,[3],<3
same,EC50,[4],2.9 nM
same,AUC,[5],1720.9 ng·h/mL
same,AUMC,[6],7215.795 ug/L.hr
same,EC50,[7],3.4 nM
same,AUC,[8],1756.7 ng·h/mL
same,selectivity ratio,[9],> 159000
same,AUC(0-t),[10],1680 ng·h/mL
same,selectivity ratio,[11],> 159000
same,MRT inf,[12],4.16 h
same,selectivity ratio,[13],> 70000
same,EC50,[14],3.2 nM
same,VRT(t),[15],7.78 hr2
same,Ratio EC50,[16],7
same,Ratio EC50,[17],<3
same,VRT,[18],25.29 hr2
same,EC50,[19],4.2 nM
same,EC50,[20],2.9 nM
same,t1/2(app),[21],3.6 h
same,VRT,[22],13.31 hr2
same,Activity,Mus musculus,Non-Toxic
same,MRT inf,[23],3.84 h
same,CLz/F,[24],172 mL/min/kg
same,EC50,[25],1.4 nM
same,Tmax,[26],1 h
